Active and inactive are the calls of the source. The calls are words filed in the database; no cut-off is given here.
What was measured:
[1] = (§1) Antiproliferative activity against human WM3629 cells after 24 hrs by MTT assay; format: functional; conditions: WM3629, 24 h
Procedure, shortened: (§2)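 WM3629 cells (Wistar Institute) were kept in Tu2% medium. GI50 was determined by MTT as for A375P: 5 × 10³ cells/well, 24 h settling, 12-point threefold serial dilutions, and absorbance at 590 nm.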

[2] = (§3) Antiproliferative activity against human A375P cells after 24 hrs by MTT assay; format: functional
Procedure, shortened: (§4)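 A375P cells (ATCC) grown in DMEM with 10% FBS and 1% penicillin/streptomycin at 37 °C, 5% CO2. Detached with 0.05% trypsin–0.02% EDTA, seeded at 5 × 10³ cells/well, and left 24 h before 12-point threefold serial dilutions were added. Viability was read by MTT reduction (CellTiter 96) at 590 nm, and GI50 was derived.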

[3] = target: T1, RAF proto-oncogene serine/threonine-protein kinase (Homo sapiens, UniProt P04049); test: Inhibition of human cRAF using [33P-ATP] as a substrate by scintillation counting
T1 sequence (P04049 whole entry): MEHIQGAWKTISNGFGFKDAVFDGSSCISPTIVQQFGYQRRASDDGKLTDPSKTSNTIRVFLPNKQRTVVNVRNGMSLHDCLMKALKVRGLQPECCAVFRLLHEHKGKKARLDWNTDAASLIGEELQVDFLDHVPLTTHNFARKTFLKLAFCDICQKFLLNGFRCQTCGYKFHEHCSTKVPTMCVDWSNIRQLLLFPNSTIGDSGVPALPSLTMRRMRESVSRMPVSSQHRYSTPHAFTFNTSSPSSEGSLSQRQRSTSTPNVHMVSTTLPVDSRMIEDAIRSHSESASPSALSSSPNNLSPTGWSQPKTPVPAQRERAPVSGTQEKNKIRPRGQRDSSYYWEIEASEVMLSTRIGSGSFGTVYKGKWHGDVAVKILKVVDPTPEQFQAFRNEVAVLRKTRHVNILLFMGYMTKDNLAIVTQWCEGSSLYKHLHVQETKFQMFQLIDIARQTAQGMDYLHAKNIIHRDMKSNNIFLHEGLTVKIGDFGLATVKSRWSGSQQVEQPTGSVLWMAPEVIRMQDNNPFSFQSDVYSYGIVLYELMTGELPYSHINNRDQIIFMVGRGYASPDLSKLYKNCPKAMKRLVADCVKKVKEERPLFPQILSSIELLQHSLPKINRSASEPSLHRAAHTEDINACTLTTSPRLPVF
Procedure, shortened: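 Run 40 min at room temperature, then stopped with 3% phosphoric acid. Spotted on P30 filter mat, washed in 75 mM phosphoric acid and methanol, dried, and scintillation-counted. IC50 came from a profiler service.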

WM3629 = test: as §1; format: functional; procedure, shortened: as §2
A375P = test: as §3; format: functional; procedure, shortened: as §4
[4] = target: BDNF/NT-3 growth factors receptor (Homo sapiens) (UniProt Q16620); test: Inhibition of human TrkB; conditions: concentration not given here
Chain of BDNF/NT-3 growth factors receptor (Homo sapiens) (Q16620 32-822 limits assumed): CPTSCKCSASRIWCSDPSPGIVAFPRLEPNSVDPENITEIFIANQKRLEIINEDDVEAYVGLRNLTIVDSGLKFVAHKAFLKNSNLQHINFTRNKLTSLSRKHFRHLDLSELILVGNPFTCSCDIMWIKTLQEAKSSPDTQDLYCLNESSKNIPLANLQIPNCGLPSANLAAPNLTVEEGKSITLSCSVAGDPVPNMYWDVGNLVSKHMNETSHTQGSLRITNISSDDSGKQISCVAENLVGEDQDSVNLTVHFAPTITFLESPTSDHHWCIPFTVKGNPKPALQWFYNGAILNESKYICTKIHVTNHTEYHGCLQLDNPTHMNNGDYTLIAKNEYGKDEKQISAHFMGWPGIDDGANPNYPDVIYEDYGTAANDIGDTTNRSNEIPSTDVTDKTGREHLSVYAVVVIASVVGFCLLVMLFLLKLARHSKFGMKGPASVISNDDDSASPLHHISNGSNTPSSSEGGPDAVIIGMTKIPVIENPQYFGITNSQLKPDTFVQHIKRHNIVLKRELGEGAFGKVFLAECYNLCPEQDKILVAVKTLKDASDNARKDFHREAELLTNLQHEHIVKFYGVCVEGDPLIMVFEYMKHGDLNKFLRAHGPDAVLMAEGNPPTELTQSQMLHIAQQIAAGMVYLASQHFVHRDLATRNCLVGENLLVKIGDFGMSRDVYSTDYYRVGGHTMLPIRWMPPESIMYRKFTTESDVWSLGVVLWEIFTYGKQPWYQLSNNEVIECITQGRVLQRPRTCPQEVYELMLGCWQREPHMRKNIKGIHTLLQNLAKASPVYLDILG
Procedure, shortened: (§5)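 Tested in an outsourced 30-kinase profiling service panel at a single concentration of 10, with percent inhibition reported.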

[5] = target: Hepatocyte growth factor receptor (Homo sapiens) (UniProt P08581); test: Inhibition of human Met; conditions: concentration not given here; procedure, shortened: as §5
Chain of Hepatocyte growth factor receptor (Homo sapiens) (P08581 whole entry): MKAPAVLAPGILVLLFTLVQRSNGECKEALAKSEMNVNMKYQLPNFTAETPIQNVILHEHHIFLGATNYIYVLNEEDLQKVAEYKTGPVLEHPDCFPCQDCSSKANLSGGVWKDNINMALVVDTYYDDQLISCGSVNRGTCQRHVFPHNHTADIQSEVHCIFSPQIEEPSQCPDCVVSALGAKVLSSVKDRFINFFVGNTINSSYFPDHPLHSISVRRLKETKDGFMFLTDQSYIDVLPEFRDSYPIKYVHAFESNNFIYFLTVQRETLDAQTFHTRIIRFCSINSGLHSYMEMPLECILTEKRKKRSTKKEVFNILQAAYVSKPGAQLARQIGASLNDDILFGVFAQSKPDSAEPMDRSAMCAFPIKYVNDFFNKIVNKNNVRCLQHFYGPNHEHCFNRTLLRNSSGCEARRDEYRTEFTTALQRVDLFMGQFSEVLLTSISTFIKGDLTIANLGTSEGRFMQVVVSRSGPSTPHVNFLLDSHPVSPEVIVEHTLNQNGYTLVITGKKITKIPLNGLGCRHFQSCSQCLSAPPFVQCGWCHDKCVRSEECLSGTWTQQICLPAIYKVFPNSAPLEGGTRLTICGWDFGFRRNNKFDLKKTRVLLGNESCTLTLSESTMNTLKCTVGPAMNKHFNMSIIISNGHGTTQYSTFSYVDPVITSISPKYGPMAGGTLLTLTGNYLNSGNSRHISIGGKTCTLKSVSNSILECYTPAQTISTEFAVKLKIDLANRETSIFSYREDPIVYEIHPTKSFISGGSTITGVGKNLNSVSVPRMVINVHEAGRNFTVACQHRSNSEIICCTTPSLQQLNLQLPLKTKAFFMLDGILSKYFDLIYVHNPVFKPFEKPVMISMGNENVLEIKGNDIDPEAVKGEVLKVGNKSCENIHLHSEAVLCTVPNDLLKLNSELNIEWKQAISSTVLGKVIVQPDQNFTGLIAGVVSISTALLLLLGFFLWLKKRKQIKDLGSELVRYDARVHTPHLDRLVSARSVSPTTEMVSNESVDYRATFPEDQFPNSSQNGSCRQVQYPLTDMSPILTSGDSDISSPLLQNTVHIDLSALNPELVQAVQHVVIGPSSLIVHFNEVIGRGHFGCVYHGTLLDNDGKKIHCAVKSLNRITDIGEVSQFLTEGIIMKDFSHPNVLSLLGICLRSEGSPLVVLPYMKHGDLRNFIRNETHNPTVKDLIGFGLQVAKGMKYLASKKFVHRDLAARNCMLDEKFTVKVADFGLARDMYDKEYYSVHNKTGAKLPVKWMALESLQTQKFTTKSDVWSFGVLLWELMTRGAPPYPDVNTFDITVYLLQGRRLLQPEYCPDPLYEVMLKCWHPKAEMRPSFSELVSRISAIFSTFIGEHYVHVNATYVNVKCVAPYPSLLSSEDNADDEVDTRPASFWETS

[6] = target: Insulin receptor (Homo sapiens) (UniProt P06213); test: Inhibition of human IR; conditions: concentration not given here; procedure, shortened: as §5
[7] = target: Tyrosine-protein kinase JAK2 (Homo sapiens) (UniProt O60674); test: Inhibition of human JAK2; conditions: concentration not given here; procedure, shortened: as §5
[8] = target: Mast/stem cell growth factor receptor Kit (Homo sapiens) (UniProt P10721); test: Inhibition of human cKIT; conditions: concentration not given here; procedure, shortened: as §5
[9] = target: ALK tyrosine kinase receptor (Homo sapiens) (UniProt Q9UM73); test: Inhibition of human ALK; conditions: concentration not given here; procedure, shortened: as §5
[10] = target: Receptor-type tyrosine-protein kinase FLT3 (Homo sapiens) (UniProt P36888); test: Inhibition of human Flt3; conditions: concentration not given here; procedure, shortened: as §5
[11] = target: Cyclin-dependent kinase 5/CDK5 activator 1 (Homo sapiens) (UniProt Q00535+Q15078); test: Inhibition of human CDK5/p35; format: protein-complex assay; conditions: concentration not given here; procedure, shortened: as §5
[12] = target: Proto-oncogene tyrosine-protein kinase Src (Homo sapiens) (UniProt P12931); test: Inhibition of human cSRC; conditions: concentration not given here; procedure, shortened: as §5
[13] = target: Ephrin type-A receptor 1 (Homo sapiens) (UniProt P21709); test: Inhibition of human EphA1; conditions: concentration not given here; procedure, shortened: as §5
[14] = target: Casein kinase II (Homo sapiens) (UniProt P67870+P68400+P19784); test: Inhibition of human CK2; format: protein-complex assay; conditions: concentration not given here; procedure, shortened: as §5
[15] = target: Platelet-derived growth factor receptor alpha (Homo sapiens) (UniProt P16234); test: Inhibition of human PDGFRalpha; conditions: concentration not given here; procedure, shortened: as §5
[16] = target: Inhibitor of nuclear factor kappa-B kinase subunit beta (Homo sapiens) (UniProt O14920); test: Inhibition of human IKK-beta; conditions: concentration not given here; procedure, shortened: as §5
[17] = target: Fibroblast growth factor receptor 1 (Homo sapiens) (UniProt P11362); test: Inhibition of human FGFR1; conditions: concentration not given here; procedure, shortened: as §5
[18] = target: T1, RAF proto-oncogene serine/threonine-protein kinase; test: Inhibition of human RAF; conditions: concentration not given here
Procedure, shortened: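 Human C-Raf (5–10 mU) incubated with 0.66 mg/mL myelin basic protein in 25 mM Tris pH 7.5, 0.02 mM EGTA, 10 mM Mg acetate. Spotted on P30 filter, washed in 75 mM phosphoric acid and methanol, then scintillation counted. Outsourced profiling service.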

[19] = target: Tyrosine-protein kinase receptor UFO (Homo sapiens) (UniProt P30530); test: Inhibition of human AXL; conditions: concentration not given here; procedure, shortened: as §5
[20] = target: Angiopoietin-1 receptor (Homo sapiens) (UniProt Q02763); test: Inhibition of human Tie2; conditions: concentration not given here; procedure, shortened: as §5
[21] = target: Serine/threonine-protein kinase PLK1 (Homo sapiens) (UniProt P53350); test: Inhibition of human PLK1; conditions: concentration not given here; procedure, shortened: as §5
[22] = target: Tyrosine-protein kinase BTK (Homo sapiens) (UniProt Q06187); test: Inhibition of human BTK; conditions: concentration not given here; procedure, shortened: as §5
Chain of Tyrosine-protein kinase BTK (Homo sapiens) (Q06187 whole entry): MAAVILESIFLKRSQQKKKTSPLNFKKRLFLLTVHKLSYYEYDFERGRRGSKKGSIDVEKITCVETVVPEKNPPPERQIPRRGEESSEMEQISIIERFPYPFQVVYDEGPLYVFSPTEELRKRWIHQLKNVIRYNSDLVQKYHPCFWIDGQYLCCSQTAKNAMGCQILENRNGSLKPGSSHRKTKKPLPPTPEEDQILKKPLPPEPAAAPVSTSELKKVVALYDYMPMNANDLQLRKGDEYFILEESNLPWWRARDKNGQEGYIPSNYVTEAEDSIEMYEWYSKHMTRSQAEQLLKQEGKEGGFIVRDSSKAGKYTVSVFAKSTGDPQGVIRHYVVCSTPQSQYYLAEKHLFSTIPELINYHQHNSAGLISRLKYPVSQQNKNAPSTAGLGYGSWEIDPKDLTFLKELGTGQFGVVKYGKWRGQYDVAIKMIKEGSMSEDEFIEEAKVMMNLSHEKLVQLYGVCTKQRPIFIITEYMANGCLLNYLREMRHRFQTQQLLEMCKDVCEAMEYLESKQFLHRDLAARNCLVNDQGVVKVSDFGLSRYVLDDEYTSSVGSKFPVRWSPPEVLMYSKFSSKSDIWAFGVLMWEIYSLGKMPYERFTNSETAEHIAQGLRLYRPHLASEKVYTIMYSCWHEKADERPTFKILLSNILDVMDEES

[23] = target: Ribosomal protein S6 kinase beta-1 (Homo sapiens) (UniProt P23443); test: Inhibition of human p701S6K; conditions: concentration not given here; procedure, shortened: as §5
[24] = target: Insulin-like growth factor 1 receptor (Homo sapiens) (UniProt P08069); test: Inhibition of human IGF1R; conditions: concentration not given here; procedure, shortened: as §5
[25] = target: Macrophage colony-stimulating factor 1 receptor (Homo sapiens) (UniProt P07333); test: Inhibition of human FMS; conditions: concentration not given here; procedure, shortened: as §5
Chain of Macrophage colony-stimulating factor 1 receptor (Homo sapiens) (P07333 whole entry): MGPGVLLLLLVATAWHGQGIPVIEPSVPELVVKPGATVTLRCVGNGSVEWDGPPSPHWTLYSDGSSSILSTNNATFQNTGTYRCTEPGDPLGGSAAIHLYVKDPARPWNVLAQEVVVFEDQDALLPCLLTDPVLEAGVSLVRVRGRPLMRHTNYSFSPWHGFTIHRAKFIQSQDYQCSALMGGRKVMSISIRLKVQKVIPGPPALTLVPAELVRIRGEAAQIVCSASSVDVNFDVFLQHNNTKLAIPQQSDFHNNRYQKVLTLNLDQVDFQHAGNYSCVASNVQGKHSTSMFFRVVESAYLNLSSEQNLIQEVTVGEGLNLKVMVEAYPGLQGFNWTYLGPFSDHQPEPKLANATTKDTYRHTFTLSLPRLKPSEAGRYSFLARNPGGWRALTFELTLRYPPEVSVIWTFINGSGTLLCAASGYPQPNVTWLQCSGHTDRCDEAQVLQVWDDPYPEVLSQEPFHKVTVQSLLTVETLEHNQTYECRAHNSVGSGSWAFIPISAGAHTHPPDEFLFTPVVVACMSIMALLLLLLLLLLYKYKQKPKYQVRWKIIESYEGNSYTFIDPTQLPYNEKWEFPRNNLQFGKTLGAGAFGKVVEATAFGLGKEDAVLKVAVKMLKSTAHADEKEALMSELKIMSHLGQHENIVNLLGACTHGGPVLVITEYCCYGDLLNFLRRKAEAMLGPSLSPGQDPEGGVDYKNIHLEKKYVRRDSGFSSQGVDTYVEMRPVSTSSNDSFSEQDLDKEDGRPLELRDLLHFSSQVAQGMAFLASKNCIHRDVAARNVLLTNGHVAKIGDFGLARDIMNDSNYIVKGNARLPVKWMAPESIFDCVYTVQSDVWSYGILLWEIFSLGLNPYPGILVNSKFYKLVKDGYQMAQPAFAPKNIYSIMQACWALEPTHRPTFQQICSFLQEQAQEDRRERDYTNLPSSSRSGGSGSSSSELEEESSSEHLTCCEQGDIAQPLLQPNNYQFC

Rattus norvegicus = species: Rattus norvegicus; test: Inhibition of rat AMPK; conditions: concentration not given here
Procedure, shortened: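 Part of an outsourced radiometric kinase panel of 30 kinases, tested at a single concentration of 10 µM. Read-out is percent inhibition of kinase activity.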

[26] = target: Vascular endothelial growth factor receptor 2 (Homo sapiens) (UniProt P35968); test: Inhibition of human KDR; conditions: concentration not given here; procedure, shortened: as §5
[27] = target: Tyrosine-protein kinase ABL1 (Homo sapiens) (UniProt P00519); test: Inhibition of human ABL; conditions: concentration not given here; procedure, shortened: as §5
[28] = target: Aurora kinase A (Homo sapiens) (UniProt O14965); test: Inhibition of human aurora A; conditions: concentration not given here; procedure, shortened: as §5
Chain of Aurora kinase A (Homo sapiens) (O14965 whole entry): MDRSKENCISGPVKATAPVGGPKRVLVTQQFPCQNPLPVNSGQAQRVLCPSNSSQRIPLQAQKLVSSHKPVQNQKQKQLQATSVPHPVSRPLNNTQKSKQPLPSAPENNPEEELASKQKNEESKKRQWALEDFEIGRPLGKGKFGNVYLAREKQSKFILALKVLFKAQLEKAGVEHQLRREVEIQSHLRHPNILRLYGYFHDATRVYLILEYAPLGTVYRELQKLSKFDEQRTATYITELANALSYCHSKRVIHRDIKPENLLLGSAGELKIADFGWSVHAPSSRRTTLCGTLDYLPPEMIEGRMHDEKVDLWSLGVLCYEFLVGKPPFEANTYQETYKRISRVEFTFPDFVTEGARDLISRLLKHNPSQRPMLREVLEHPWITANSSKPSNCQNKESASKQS

[29] = target: Tyrosine-protein kinase SYK (Homo sapiens) (UniProt P43405); test: Inhibition of human SYK; conditions: concentration not given here
[30] = target: Cyclin-dependent kinase 2/cyclin E1 (Homo sapiens) (UniProt P24864+P24941); test: Inhibition of human CDK2/cyclin E; format: protein-complex assay; conditions: concentration not given here; procedure, shortened: as §5
[31] = target: Cytoplasmic tyrosine-protein kinase BMX (Homo sapiens) (UniProt P51813); test: Inhibition of human BMX; conditions: concentration not given here; procedure, shortened: as §5

Cc1ccc(NC(=O)Nc2c(F)cc(F)c(C)c2F)cc1-c1nc2c(cnn2Cc2ccccc2)[nH]1
GI50 [1]: 1.29 µM
GI50 [2]: 7.73 µM

COc1ccc(Cn2ncc3[nH]c(-c4cc(NC(=O)Nc5cc(Cl)cc(C(F)(F)F)c5)ccc4C)nc32)cc1
GI50 [1]: > 100 µM
GI50 [2]: > 100 µM

Cc1ccc(NC(=O)Nc2cc(N3CCOCC3)cc(C(F)(F)F)c2)cc1-c1nc2c(cnn2Cc2ccccc2)[nH]1
GI50 [1]: 0.72 µM
IC50 ([3]; read-out: IC50): 0.156 µM
GI50 [2]: 4.29 µM

O=C(Nc1ccc(-c2nc3c(cnn3Cc3ccccc3)[nH]2)cc1)Nc1ccc(Cl)c(Cl)c1
GI50 [1]: 42.8 µM
GI50 [2]: > 100 µM

COc1ccc(Cn2ncc3[nH]c(-c4cc(NC(=O)Nc5c(F)cc(F)c(C)c5F)ccc4C)nc32)cc1
GI50 [1]: > 100 µM
GI50 [2]: > 100 µM

Cc1ccc2nc(NC(=O)Nc3ccc(-c4nc5[nH]ncc5[nH]4)c(C)c3)sc2c1
GI50 (WM3629): inactive
GI50 (A375P): inactive

Cc1ccc(NC(=O)c2cc(N3CCOCC3)cc(C(F)(F)F)c2)cc1-c1nc2[nH]ncc2[nH]1
GI50 (WM3629): inactive
GI50 (A375P): inactive

COc1ccc(Cn2ncc3[nH]c(-c4ccc(NC(=O)Nc5cc(N6CCOCC6)cc(C(F)(F)F)c5)cc4C)nc32)cc1
GI50 [1]: > 100 µM
GI50 [2]: > 100 µM

Cc1c(F)cc(F)c(NC(=O)Nc2ccc(-c3nc4c(cnn4Cc4ccccc4)[nH]3)cc2)c1F
GI50 [1]: 0.98 µM
GI50 [2]: 51.7 µM

COc1ccc(Cn2ncc3[nH]c(-c4cc(NC(=O)Nc5ccc(Cl)c(Cl)c5)ccc4C)nc32)cc1
GI50 [1]: 1.35 µM
IC50 ([3]; read-out: IC50): 0.839 µM
GI50 [2]: 15.3 µM

Cc1ccc(NC(=O)c2cc(Cl)cc(C(F)(F)F)c2)cc1-c1nc2c(cnn2Cc2ccccc2)[nH]1
GI50 [1]: 1.14 µM
IC50 ([3]; read-out: IC50): 0.146 µM
GI50 [2]: 2.06 µM

Cc1cc(NC(=O)Nc2cccc(Cl)c2Cl)ccc1-c1nc2[nH]ncc2[nH]1
GI50 (WM3629): inactive
GI50 (A375P): inactive

Cc1cc(NC(=O)Nc2cc(N3CCOCC3)cc(C(F)(F)F)c2)ccc1-c1nc2[nH]ncc2[nH]1
GI50 (WM3629): inactive
GI50 [2]: > 100 µM

COc1ccc(Cn2ncc3c2nc(-c2ccc(NC(=O)Nc4cc(Cl)cc(C(F)(F)F)c4)cc2C)n3C)cc1
GI50 [1]: 3.77 µM
GI50 [2]: 51.5 µM

Cc1ccc(NC(=O)Nc2cc(Cl)cc(C(F)(F)F)c2)cc1-c1nc2c(cnn2Cc2ccccc2)n1C
GI50 [1]: 5.85 µM
GI50 [2]: 56.3 µM

Cc1cc(NC(=O)Nc2cc(Cl)cc(C(F)(F)F)c2)ccc1-c1nc2c(cnn2Cc2ccccc2)n1C
GI50 [1]: 0.56 µM
IC50 [3]: Not Active
GI50 [2]: 4.16 µM

CNC(=O)c1cc(Oc2ccc(NC(=O)Nc3ccc(Cl)c(C(F)(F)F)c3)cc2)ccn1 [SORAFENIB]
GI50 [1]: 0.65 µM
GI50 [2]: 5.58 µM

Cc1cc(NC(=O)Nc2cc(Cl)cc(C(F)(F)F)c2)ccc1-c1nc2[nH]ncc2[nH]1
GI50 [1]: 14.4 µM
GI50 [2]: > 100 µM

O=C(Nc1ccc(-c2nc3c(cnn3Cc3ccccc3)[nH]2)cc1)Nc1cc(Cl)cc(C(F)(F)F)c1
GI50 [1]: 0.75 µM
IC50 ([3]; read-out: IC50): 0.37 µM
GI50 [2]: 6.65 µM

Cc1ccc(NC(=O)Nc2cc(N3CCOCC3)cc(C(F)(F)F)c2)cc1-c1nc2c(cnn2Cc2ccccc2)n1C
GI50 [1]: > 100 µM
GI50 [2]: > 100 µM

Cc1cn(-c2cc(NC(=O)Nc3ccc(-c4nc5[nH]ncc5[nH]4)c(C)c3)cc(C(F)(F)F)c2)cn1
inhibition [4]: 62%
inhibition [5]: 0%
inhibition [6]: 0%
inhibition [7]: 0%
inhibition [8]: 0%
inhibition [9]: 61%
inhibition [10]: 53%
inhibition [11]: 0%
inhibition [12]: 20%
inhibition [13]: 30%
inhibition [14]: 8%
inhibition [15]: 0%
inhibition [16]: 16%
inhibition [17]: 26%
inhibition [18]: 96%
inhibition [19]: 6%
inhibition [20]: 82%
GI50 [1]: 0.86 µM
inhibition [21]: 8%
inhibition [22]: 10%
inhibition [23]: 4%
inhibition [24]: 35%
inhibition [25]: 42%
IC50 ([3]; read-out: IC50): 0.05 µM
inhibition (Rattus norvegicus): 5%
inhibition [26]: 8%
inhibition [27]: 37%
inhibition [28]: 10%
GI50 [2]: 2.24 µM
inhibition [29]: 16%
inhibition [30]: 33%
inhibition [31]: 16%

Cc1ccc(NC(=O)Nc2cc(Cl)cc(C(F)(F)F)c2)cc1-c1nc2c(cnn2Cc2ccccc2)[nH]1
GI50 [1]: 0.85 µM
IC50 ([3]; read-out: IC50): 0.076 µM
GI50 [2]: 3.79 µM

COc1ccc(Cn2ncc3[nH]c(-c4ccc(NC(=O)Nc5nc6ccc(C)cc6s5)cc4C)nc32)cc1
GI50 (WM3629): inactive
GI50 (A375P): inactive

Cc1ccc(NC(=O)Nc2cccc(Cl)c2Cl)cc1-c1nc2[nH]ncc2[nH]1
GI50 (WM3629): inactive
GI50 (A375P): inactive

Cc1ccc(NC(=O)Nc2cc(Cl)cc(C(F)(F)F)c2)cc1-c1nc2[nH]ncc2[nH]1
GI50 [1]: > 100 µM
GI50 [2]: > 100 µM

Reference: ChEMBL document CHEMBL1155528, “1,4-dihydropyrazolo[4,3-d]imidazole phenyl derivatives: a novel type II Raf kinase inhibitors” (Bioorg Med Chem Lett, 2010)
